Four compounds from ChEMBL document CHEMBL1142711 (J Med Chem, 2005) can be followed below.

The structures appear in SMILES notation.

Assay [1] concerns the target Mu-type opioid receptor (Rattus norvegicus) (UniProt P33535). Put plainly: Stimulation of [35S]-GTP-gamma S binding to Opioid receptor mu 1 expressed in C6 cells. The assay is classed as functional, cell-based. Background: Binding of GTPγS marks nucleotide exchange on a G protein.
Assay [2] addresses T1, Kappa-type opioid receptor (Homo sapiens, UniProt P41145). Put plainly: Antagonistic activity against human opioid receptor kappa 1 expressed in CHO cells in [35S]GTP gamma S assay. It is filed as functional, cell-based. An outline of the steps: (§1)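 Antagonism in [35S]GTPγS binding on membranes: rat MOR/DOR in C6 cells, human KOR in CHO cells. Agonist dose-response curves run with and without test ligand: DAMGO (MOR), SNC80 (DOR), U69593 (KOR). Ke = [antagonist]/(dose-ratio − 1), ± SEM. Three separate experiments.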

A short description of assay [3]: Relative binding affinity for rat Opioid receptor delta 1 and human Opioid receptor kappa 1.
The nature of assay [4]: Relative binding affinity for rat Opioid receptor mu 1 and human Opioid receptor kappa 1.
The target in assay [5] is T2, Mu-type opioid receptor (Rattus norvegicus, UniProt P33535). Put plainly: Agonist activity against rat Opioid receptor mu 1 expressed in C6 cells in [35S]-GTP-gamma S binding assay. It is filed as functional, cell-based.
In assay [6] the target is T3, Delta-type opioid receptor (Rattus norvegicus, UniProt P33533). As to the kind of experiment: Agonist activity against Opioid receptor delta 1 expressed in C6 cells in [35S]-GTP-gamma S assay; No stimulation up to 10000 nM. It is filed as functional, cell-based.
Assay [7] deals with T2, Mu-type opioid receptor. Put plainly: Inhibition of [3H]diprenorphine binding to rat Opioid receptor mu 1 expressed in C6 cells. The assay is classed as cell-based. An outline of the steps:
(§2)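 Competition binding with [3H]diprenorphine on rat MOR or DOR expressed in C6 cells and human KOR in CHO cells. Mean of three experiments, each in duplicate.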

Assay [8] has as its target T1, Kappa-type opioid receptor. As to the kind of experiment: Inhibition of [3H]diprenorphine binding to human opioid receptor kappa 1 expressed in CHO cells. It is filed as cell-based. An outline of the steps:
as §2

Assay [9] addresses T1, Kappa-type opioid receptor. As to the kind of experiment: Agonist activity against Opioid receptor kappa 1 expressed in CHO cells in [35S]-GTP-gamma S assay; No stimulation up to 10000 nM. It is filed as functional, cell-based.
Assay [10] addresses T3, Delta-type opioid receptor. Put plainly: Inhibition of [3H]diprenorphine binding to rat Opioid receptor delta 1 expressed in C6 cells. It is filed as cell-based. An outline of the steps:
as §2

For assay [11], the system named is Mus musculus. As to the kind of experiment: In vivo effective concentration for agonist activity in mouse tail withdrawal assay for antinociception after 48 hr of pre treatment with U-69,593 icv administration (10 nmol). The assay is classed as functional, organism-based. An outline of the steps:
(§3)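 Mouse warm-water tail withdrawal, water at 50 °C. Agonist U69593 given sc, and its dose-response EC50 (mg/kg) determined. Pretreatment 1, 3, 18, 24 or 48 h before, sc at 10 or 32 mg/kg; or icv 10 nmol at 1, 24, 48 or 168 h before. Vehicle control at −1 h. Fold shift and its significance reported.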

Assay [12] has as its system Mus musculus. Put plainly: In vivo effective concentration for agonist activity in mouse tail withdrawal assay for antinociception after 24 hr of pre treatment with U-69,593 sc administration (32 mg/kg). The assay is classed as functional, organism-based. An outline of the steps:
as §3

For assay [13], the system named is Mus musculus. Put plainly: In vivo effective concentration for agonist activity in mouse tail withdrawal assay for antinociception after 1 hr of pre treatment with U-69,593 icv administration (10 nmol). It is filed as functional, organism-based. An outline of the steps:
as §3

For assay [14], the system named is Mus musculus. Put plainly: In vivo effective concentration for agonist activity in mouse tail withdrawal assay for antinociception after 18 h of pre treatment with U-69,593 sc administration (10 mg/kg). The assay is classed as functional, organism-based. An outline of the steps:
as §3

Assay [15] deals with Mus musculus. Put plainly: In vivo effective concentration for agonist activity in mouse tail withdrawal assay for antinociception after 1 hr of pre treatment with U-69,593 sc administration (10 mg/kg). It is filed as functional, organism-based. An outline of the steps:
as §3

In assay [16] the test system is Mus musculus. Put plainly: In vivo effective concentration for agonist activity in mouse tail withdrawal assay for antinociception after 168h of pre treatment with U-69,593 icv administration (10 nmol). It is filed as functional, organism-based. An outline of the steps: as §3
Assay [17] deals with Mus musculus. As to the kind of experiment: In vivo effective concentration for agonist activity in mouse tail withdrawal assay for antinociception after 24 hr of pre treatment with U-69,593 icv administration (10 nmol). It is filed as functional, organism-based. An outline of the steps: as §3
Assay [18] addresses Delta-type opioid receptor (Rattus norvegicus) (UniProt P33533). Put plainly: Antagonistic activity against rat opioid receptor delta 1 expressed in C6 cells in [35S]GTP gamma S assay. The assay is classed as functional, cell-based. An outline of the steps:
as §1

The subject of assay [19] is Mus musculus. Put plainly: In vivo effective concentration for agonist activity in mouse tail withdrawal assay for antinociception after 24 hr of pre treatment with U-69,593 sc administration (10 mg/kg). It is filed as functional, organism-based. An outline of the steps: as §3
The test system of assay [20] is Mus musculus. As to the kind of experiment: In vivo effective concentration for agonist activity in mouse tail withdrawal assay for antinociception after 3h of pre treatment with U-69,593 sc administration (10 mg/kg). The assay is classed as functional, organism-based. An outline of the steps: as §3
The target of assay [21] is T1, Kappa-type opioid receptor. As to the kind of experiment: Stimulation of [35S]-GTP-gamma S binding to Opioid receptor kappa 1 expressed in […] cells. It is filed as functional, cell-based.
Assay [22] concerns the target Mu-type opioid receptor (Rattus norvegicus) (UniProt P33535). Put plainly: Antagonistic activity against rat opioid receptor mu 1 expressed in C6 cells in [35S]GTP gamma S assay. The assay is classed as functional, cell-based. An outline of the steps:
as §1

In assay [23] the test system is Mus musculus. Put plainly: In vivo effective concentration for agonist activity in mouse tail withdrawal assay for antinociception after 48 hr of pre treatment with U-69,593 sc administration (10 mg/kg). It is filed as functional, organism-based. An outline of the steps: as §3
Assay [24] has as its target T1, Kappa-type opioid receptor. Put plainly: Agonist activity against human Opioid receptor kappa 1 expressed in CHO cells in [35S]-GTP-gamma S binding assay. The assay is classed as functional, cell-based.
Assay [25] concerns the target T2, Mu-type opioid receptor. As to the kind of experiment: Agonist activity against Opioid receptor mu 1 expressed in C6 cells in [35S]-GTP-gamma S assay; No stimulation up to 10000 nM. It is filed as functional, cell-based.

T1 sequence (P41145 whole entry): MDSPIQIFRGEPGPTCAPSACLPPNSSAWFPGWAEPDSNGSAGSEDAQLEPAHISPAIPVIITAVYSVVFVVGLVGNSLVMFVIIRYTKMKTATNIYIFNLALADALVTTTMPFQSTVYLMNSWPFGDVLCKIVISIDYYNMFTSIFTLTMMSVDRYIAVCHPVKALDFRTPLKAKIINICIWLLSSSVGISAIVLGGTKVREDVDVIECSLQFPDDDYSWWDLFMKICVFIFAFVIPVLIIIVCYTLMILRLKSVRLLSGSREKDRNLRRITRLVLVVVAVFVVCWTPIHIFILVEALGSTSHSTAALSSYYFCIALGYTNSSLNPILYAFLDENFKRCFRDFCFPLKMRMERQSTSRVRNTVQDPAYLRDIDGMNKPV
T3 sequence (P33533 whole entry): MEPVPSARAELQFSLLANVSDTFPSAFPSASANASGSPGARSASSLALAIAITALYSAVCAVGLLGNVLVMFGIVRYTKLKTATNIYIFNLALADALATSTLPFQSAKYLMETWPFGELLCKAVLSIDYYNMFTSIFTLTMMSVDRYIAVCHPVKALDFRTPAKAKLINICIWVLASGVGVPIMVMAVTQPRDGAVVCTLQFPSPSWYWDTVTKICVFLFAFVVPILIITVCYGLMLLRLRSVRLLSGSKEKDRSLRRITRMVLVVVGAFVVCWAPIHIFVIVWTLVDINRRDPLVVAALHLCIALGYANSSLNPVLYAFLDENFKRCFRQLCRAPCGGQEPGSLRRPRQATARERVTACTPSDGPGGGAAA
T2 sequence (P33535 whole entry): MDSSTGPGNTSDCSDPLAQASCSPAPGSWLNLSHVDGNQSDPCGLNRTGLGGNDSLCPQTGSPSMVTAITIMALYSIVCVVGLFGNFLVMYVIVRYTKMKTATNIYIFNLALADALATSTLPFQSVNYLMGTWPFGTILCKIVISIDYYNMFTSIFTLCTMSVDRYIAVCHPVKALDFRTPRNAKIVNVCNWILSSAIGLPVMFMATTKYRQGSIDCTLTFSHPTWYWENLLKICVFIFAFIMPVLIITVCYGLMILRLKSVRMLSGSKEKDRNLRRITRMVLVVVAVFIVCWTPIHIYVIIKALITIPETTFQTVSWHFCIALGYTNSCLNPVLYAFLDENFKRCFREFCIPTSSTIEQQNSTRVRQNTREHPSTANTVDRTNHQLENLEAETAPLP
Chain of Mu-type opioid receptor (Rattus norvegicus) (P33535 whole entry): as above
Chain of Delta-type opioid receptor (Rattus norvegicus) (P33533 whole entry): as the sequence (P33533 whole entry) above

Consider `C[C@H]1c2c(c3c(n2Cc2ccccc2)[C@@H]2Oc4c(O)ccc5c4[C@@]24CCN(C)[C@H](C5)[C@]4(O)C3)CC2(O)[C@H]3Cc4ccc(O)c(O)c4[C@@]12CCN3C` (stereo partly specified), for which the Stimulation in assay [1] was found to be 54%. The compound further came in with a Ke in assay [2] of 311 nM. The Ratio in assay [3] is 8; in [4], 0.3.

The term Ki denotes a dissociation constant, usually derived from enzyme kinetics or from competition with a known ligand. Low readings indicate a stronger hold on the target, high ones a looser hold on the target. Take `CN1CC[C@]23c4c5ccc(O)c4O[C@H]2c2[nH]c4c(c2C[C@@]3(O)[C@H]1C5)C[C@@]1(O)[C@H]2Cc3ccc(O)c5c3[C@@]1(CCN2C)[C@H]4O5`: the EC50 was 1390 nM on Mu-type opioid receptor [5], “Not Active” in [6] and “Not Active” in assay [9]. In addition, the Ki on Mu-type opioid receptor [7] was 63.6 nM; in assay [8], 7.7 nM; in assay [10], 98.2 nM. Besides, in assay [1], the Stimulation was found to be 66%. Also, the Ke in [2] was found to be 27 nM. The values for the Ratio in assay [3] and in [4] were 13 and 8, respectively.

Take `Oc1ccc2c3c1O[C@H]1c4c(c5c(n4Cc4ccccc4)[C@@H]4Oc6c(O)ccc7c6[C@@]46CCN(CC4CC4)[C@H](C7)[C@]6(O)C5)C[C@@]4(O)[C@@H](C2)N(CC2CC2)CC[C@]314`: the EC50 with Mus musculus [11] is 74.2 mh/kg; on Mu-type opioid receptor [5], 187 nM; in assay [6], “Not Active”; in the assay on Mus musculus [12] it was 5.7 mh/kg; in the assay on Mus musculus [13], 49.1 mh/kg; in the assay with Mus musculus [14] it was 9 mg/kg. Moreover, the EC50 was 2 mg/kg with Mus musculus [15]; 37 mh/kg in the assay on Mus musculus [16]; 26.3 mh/kg in the assay on Mus musculus [17]; 4.4 mg/kg with Mus musculus [19]; 2.1 mg/kg with Mus musculus [20]; 9.9 mh/kg in the assay on Mus musculus [23]. Further, the EC50 in assay [24] was found to be 1910 nM. Further, the Ki at Mu-type opioid receptor [7] is 10 nM; in assay [8], 0.7 nM; in assay [10], 8.6 nM. Further, the values for the Ke in assay [18], in assay [2] and in assay [22] were 13.3 nM, 0.26 nM and 25.5 nM, respectively. Further, the Stimulation stood at 29% in [21] and 38% in [1]. Besides, the Ratio in assay [3] turned out to be 12; in assay [4], 14.

As to `Oc1ccc2c3c1O[C@H]1c4[nH]c5c(c4C[C@@]4(O)[C@@H](C2)N(CC2CC2)CC[C@]314)C[C@@]1(O)[C@H]2Cc3ccc(O)c4c3[C@@]1(CCN2CC1CC1)[C@H]5O4` [NORBINALTORPHIMINE], the EC50 entry in assay [6] is “Not Active”; with Mus musculus [12] it was 22.7 mg/kg; with Mus musculus [17], 31.8 mg/kg; in assay [9] it was “Not Active”; at Mu-type opioid receptor [25], “Not Active”. The Ke was 5.17 nM in assay [18], 0.11 nM in assay [2] and 2.38 nM in [22]. In assay [10], this compound gave a Ki of 5.8 nM.
